The test system of assay [1] is CCRF-CEM. Briefly: Cell cycle arrest in human CEM cells assessed as accumulation at G2/M phase at 3.2 uM after 18 hrs by flow cytometry. Format: functional. In a few lines:
(§1)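 CEM cells grown in RPMI-1640 with 10% heat-inactivated FCS at 37 °C, 5% CO2, exposed to compound for 18 h at 37 °C. Fixed in 70% ethanol 18 h at 4 °C, RNase A (50 µg/ml) 0.5 h at 37 °C, then propidium iodide (final 50 µg/ml) 0.5 h at 4 °C. Flow cytometry on 10^4 cells per sample gave phase distribution.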
(Flow cytometry measures light scatter and fluorescence of single cells or particles in a stream.)

For assay [2], the system named is CCRF-CEM. Nature of the assay: Induction of apoptosis in human CEM cells at 3.2 uM after 18 hrs by flow cytometry. The class given is functional. In a few lines:
(§2)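 CEM cells exposed 18 h at 37 °C, then ethanol-fixed, RNase-treated and stained with propidium iodide (final 50 µg/ml). Flow cytometry on 10^4 cells per sample. Dead cells were scored as the population left of the G1/G0 peak, reflecting DNA degradation, and reported as percent.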

For assay [3], the system named is CCRF-CEM. Nature of the assay: Cytotoxicity against human CEM cells after 72 hrs by MTT assay. The class given is functional, cell-based. Summed up:
(§3)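 Cells kept in RPMI-1640 with 10% heat-inactivated FCS plus penicillin/streptomycin at 37 °C, 5% CO2. Seeded at 1 × 10^5 cells per well and treated at 0.001–100 µM for 72 h at 37 °C. Viability read by MTT. IC50 was the concentration killing 50% relative to untreated controls, by non-linear regression. Duplicate wells, three independent experiments.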
On the technique in general: Tetrazolium dyes change colour on reduction, which living cells bring about.

For assay [4], the system named is CCRF-CEM. Briefly: Cell cycle arrest in human CEM cells assessed as accumulation at G0/G1 phase at 3.2 uM after 18 hrs by flow cytometry. The class given is functional. In a few lines: as §1
The test system of assay [5] is CCRF-CEM. Briefly: Cell cycle arrest in human CEM cells assessed as accumulation at S phase at 3.2 uM after 18 hrs by flow cytometry. Format: functional. In a few lines:
as §1

For assay [6], the system named is CCRF-CEM. Nature of the assay: Cell cycle arrest in human CEM cells assessed as accumulation at S phase at 6.4 uM after 18 hrs by flow cytometry. Conditions: in the assay text read “10 uM” for “6.4 uM”. Format: functional. In a few lines: as §1
Assay [7] relates to CCRF-CEM. Briefly: Cell cycle arrest in human CEM cells assessed as accumulation at G2/M phase at 6.4 uM after 18 hrs by flow cytometry. The class given is functional. Conditions: in the assay text read “10 uM” for “6.4 uM”. In a few lines: as §1
The subject of assay [8] is CCRF-CEM. Briefly: Induction of apoptosis in human CEM cells at 6.4 uM after 18 hrs by flow cytometry. The class given is functional. Conditions: in the assay text read “10 uM” for “6.4 uM”. Summed up: as §2
The species named for assay [9] is Bos taurus. Briefly: Inhibition of calf brain beta-tubulin polymerization at 10 uM after 30 mins by spectrophotometry. Summed up:
(§4)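 Calf brain tubulin (100 µL at 1 mg/ml) was mixed with 400 µL buffer: 0.1 M MES, 1 mM EGTA, 0.5 mM MgCl2, 0.1 mM EDTA, 2.5 M glycerol. Compound or solvent control was added, then GTP to a final 1 mM. OD340 was read at 0 min (baseline) and at 30 min, with assembly at room temperature.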

For assay [10], the system named is CCRF-CEM. Briefly: Cell cycle arrest in human CEM cells assessed as accumulation at G0/G1 phase at 6.4 uM after 18 hrs by flow cytometry. Format: functional. Conditions: in the assay text read “10 uM” for “6.4 uM”. In a few lines: as §1
Assay [11] concerns CCRF-CEM. Briefly: Cell cycle arrest in human CEM cells assessed as accumulation at G2/M phase at 10 uM after 18 hrs by flow cytometry. Format: functional. Conditions: in the assay text read “6.4 uM” for “10 uM”. In a few lines: as §1
In assay [12] the test system is CCRF-CEM. Nature of the assay: Induction of apoptosis in human CEM cells at 10 uM after 18 hrs by flow cytometry. Format: functional. Conditions: in the assay text read “6.4 uM” for “10 uM”. In a few lines: as §2
The species named for assay [13] is Bos taurus. Nature of the assay: Inhibition of calf brain beta-tubulin polymerization at 6.4 uM after 30 mins by spectrophotometry. Summed up:
as §4

The test system of assay [14] is CCRF-CEM. Briefly: Cytotoxicity against human CEM cells after 24 hrs by MTT assay. The class given is functional, cell-based. In a few lines:
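CEM cells treated at a range of concentrations for 24 h. Cell death measured by MTT.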

The next assay has as its system Daudi. Nature of the assay: Cytotoxicity against human Daudi cells after 72 hrs by MTT assay. The class given is functional, cell-based. Summed up: as §3
The next assay has as its system MCF7. Briefly: Cytotoxicity against human MCF7 cells after 72 hrs by MTT assay. The class given is functional, cell-based. Conditions: MCF7, 72 h. In a few lines:
as §3

The next assay deals with Bel-7402. Nature of the assay: Cytotoxicity against human Bel7402 cells after 72 hrs by MTT assay. Conditions: Bel-7402, 72 h. Format: functional, cell-based. In a few lines:
as §3

The test system of a further assay is DU-145. Briefly: Cytotoxicity against human DU145 cells after 72 hrs by MTT assay. Conditions: DU-145, 72 h. The class given is functional, cell-based. In a few lines: as §3
The next assay has as its system PC-3. Nature of the assay: Cytotoxicity against human PC3 cells after 72 hrs by MTT assay. Conditions: PC-3, 72 h. Format: functional, cell-based. In a few lines:
as §3

Assay [15] in a line: Cytotoxicity against human DND1A cells after 72 hrs by MTT assay. The class given is functional, cell-based. Summed up: as §3
Another assay concerns LoVo. Nature of the assay: Cytotoxicity against human LoVo cells after 72 hrs by MTT assay. The class given is functional, cell-based. In a few lines:
as §3

Another assay relates to MIA PaCa-2. Briefly: Cytotoxicity against human MIAPaCa2 cells after 72 hrs by MTT assay. The class given is functional, cell-based. Conditions: MIA PaCa-2, 72 h. In a few lines: as §3
The subject of assay [16] is CCRF-CEM. Nature of the assay: Cell cycle arrest in human CEM cells assessed as accumulation at G0/G1 phase at 10 uM after 18 hrs by flow cytometry. Conditions: in the assay text read “6.4 uM” for “10 uM”. The class given is functional. In a few lines:
as §1

In assay [17] the test system is CCRF-CEM. Briefly: Cell cycle arrest in human CEM cells assessed as accumulation at S phase at 10 uM after 18 hrs by flow cytometry. The class given is functional. Conditions: in the assay text read “6.4 uM” for “10 uM”. Summed up: as §1
For assay [18], the system named is CCRF-CEM. Briefly: Cell cycle arrest in human CEM cells assessed as accumulation at S phase at 3.3 uM after 18 hrs by flow cytometry. The class given is functional. In a few lines:
as §1

In assay [19] the test system is CCRF-CEM. Briefly: Cell cycle arrest in human CEM cells assessed as accumulation at G2/M phase at 3.3 uM after 18 hrs by flow cytometry. Format: functional. In a few lines: as §1
In assay [20] the test system is CCRF-CEM. Nature of the assay: Induction of apoptosis in human CEM cells at 3.3 uM after 18 hrs by flow cytometry. The class given is functional. In a few lines:
as §2

Assay [21] is filed under the species Bos taurus. Briefly: Inhibition of calf brain beta-tubulin polymerization at 3.3 uM after 30 mins by spectrophotometry. In a few lines: as §4
Assay [22] relates to CCRF-CEM. Briefly: Cell cycle arrest in human CEM cells assessed as accumulation at G0/G1 phase at 3.3 uM after 18 hrs by flow cytometry. The class given is functional. In a few lines:
as §1

Active and inactive are the calls of the source. No cut-off for these calls is given here. Bounds are passed on as bounds.

By IC50 is commonly meant the concentration that inhibits the measured activity by half. A lower IC50 goes with inhibition by little substance. On to `CC(Br)C(=O)Nc1cccc(C(=O)NC(N)=O)c1` (centres undefined), for which the Activity in the assay on CCRF-CEM [1] was 63.2%; in the assay on CCRF-CEM [2], 9.5%; in the assay with CCRF-CEM [4], 2%; with CCRF-CEM [5], 25.3%. Besides, the IC50 in the assay on CCRF-CEM [3] came out at 1.47 µM.
Take `CC(Br)C(=O)Nc1cccc(NC(=O)NCCCl)c1` (centres undefined): half-maximal inhibition in the assay on CCRF-CEM [3] (IC50) required 22.7 µM.
On the same count and under the same terms, for `NC(=O)NC(=O)c1cccc(NC(=O)CBr)c1` the value was 0.725 µM.
Take `O=C(CI)Nc1cccc(NC(=O)NCCCl)c1`: the Activity with CCRF-CEM [6] is on record as 30.1%; in the assay on CCRF-CEM [7] it was 2.6%; in the assay on CCRF-CEM [8] it was 33.2%; in the assay with CCRF-CEM [10], 34.1%. Besides, the inhibition result in the assay filed under Bos taurus [9] is “inactive”. In the assay on CCRF-CEM [3], this molecule gave an IC50 of 0.1 µM.
In the assay with CCRF-CEM [3], `O=C(CCCl)NC(=O)Nc1cccc(NC(=O)CBr)c1` had a half-inhibitory concentration (IC50) of 1.9 µM.
The same measure, in the same setting: for `COc1cc(NC(=O)Nc2cccc(NC(=O)C(C)Br)c2)cc(OC)c1OC` (centres undefined) the value was 3.99 µM.
On to `O=C(CBr)NC(=O)Nc1cccc(NC(=O)CBr)c1`, for which the Activity with CCRF-CEM [11] was 13.2%; in the assay on CCRF-CEM [12], 24.8%; with CCRF-CEM [14], “Dose-dependent effect”; in the assay with CCRF-CEM [16], 48.3%; with CCRF-CEM [17], 13.7%. Further, the inhibition entry in the assay listed under Bos taurus [13] was “inactive”. In addition, the IC50 is 0.56 µM in the assay on CCRF-CEM [3]; 0.38 µM in the assay on Daudi; 0.59 µM in the assay with MCF7; 4.07 µM in the assay on Bel-7402; 1.28 µM in the assay on DU-145; more than 100 µM in the assay with PC-3. Moreover, the concentration for half-maximal inhibition (IC50) was 0.51 µM in assay [15], 1.99 µM in the assay with LoVo and 2.81 µM in the assay with MIA PaCa-2.
Consider `CC(Br)C(=O)Nc1cccc(NC(=O)NC=O)c1` (centres undefined), for which 10.2 µM corresponded to half-maximal inhibition with CCRF-CEM [3] (IC50).
With `O=C(CBr)Nc1cccc(NC(=O)Nc2ccccc2)c1`, 0.86 µM corresponded to half-maximal inhibition in the assay with CCRF-CEM [3] (IC50).
For `O=CNC(=O)Nc1cccc(NC(=O)CBr)c1`, the Activity came out at 12.9% with CCRF-CEM [18], 2% with CCRF-CEM [19], 52.6% in the assay with CCRF-CEM [20] and 33.5% with CCRF-CEM [22]. In addition, in the assay filed under Bos taurus [21], the inhibition entry was “inactive”. Besides, the IC50 in the assay on CCRF-CEM [3] was 0.85 µM.
`CC(=O)NC(=O)Nc1cccc(NC(=O)C(C)Br)c1` (centres undefined): half-maximal inhibition in the assay on CCRF-CEM [3] (IC50) required 10.6 µM.
In the assay on CCRF-CEM [3], `CC(=O)NC(=O)Nc1cccc(NC(=O)CBr)c1` registered an IC50 of 3.2 µM.
Same read-out and setting: for `O=C(CBr)Nc1cccc(NC(=O)NCCCl)c1` the value was 0.77 µM.
Still for that read-out and setting: to `COc1cc(NC(=O)Nc2cccc(NC(=O)CBr)c2)cc(OC)c1OC` belongs 1 µM; to `CC(Br)C(=O)Nc1cccc(NC(=O)NC(=O)CCCl)c1` (centres undefined), 2.05 µM; to `CC(Br)C(=O)NC(=O)Nc1cccc(NC(=O)C(C)Br)c1` (centres undefined), 1.34 µM.
